Columns and labels:
[1] = tested on: orthotopic pancreatic PDX tumor; experiment: TUNEL staining of PDX tumors; format: in vivo, NSG mice; conditions: PDX tumors at euthanasia, 0.25 mg/kg i.p. every other day, vs vehicle
Method in brief: (§1)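 Orthotopic PDX mice received test compound 0.25 mg/kg i.p. or DMSO every other day. At endpoint, tumours were formalin-fixed and paraffin-embedded, and 5 micron sections were cut. Sections were stained for Ki-67 (proliferation) or by TUNEL (apoptosis). Ki-67 was scored as the average number of positive cells per high-power field by image analysis.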

[2] = tested on: orthotopic pancreatic patient-derived xenograft (PDX) tumor; experiment: In vivo efficacy study in orthotopic pancreatic PDX mouse model; conditions: 0.25 mg/kg i.p. every other day, NSG mice
Method in brief: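 A surgically resected human pancreatic ductal adenocarcinoma was expanded as 3 × 3 mm flank implants in female NSG mice and passaged at 2.0 cm. Second-generation tumour was then implanted orthotopically. On postoperative day 45 (palpable, 3–4 mm), mice were randomised to test compound 0.25 mg/kg i.p. or DMSO control every other day until endpoint. Diameter was measured by calipers and ultrasound every 3–5 days and volume calculated from it. Analysis used repeated-measures two-way ANOVA with Sidak tests.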

[3] = tested on: orthotopic pancreatic PDX tumor; experiment: Ki-67 staining of PDX tumors; format: in vivo, NSG mice; conditions: PDX tumors at euthanasia, 0.25 mg/kg i.p. every other day, vs vehicle
Method in brief: as §1

[4] = tested on: EC68 cells; experiment: Cell viability assay; format: cell-based, human; conditions: EC68 primary pancreatic cancer cells, MTT, 48 h
[5] = tested on: RTKs (EGFR, Met, IGF-1Rβ) in PANC-1 and EC46 cells; experiment: Immunoblot analysis of receptor tyrosine kinases; format: cell-based, human; conditions: 24 h
Method in brief: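 PANC-1 and EC46 cells were seeded at 200,000/well and attached overnight. Medium was renewed with the test compound or EtOH control added. Whole-cell lysates were taken at 24 h in phosphatase-safe buffer and protein was quantified by BCA. Equal protein was resolved on 4–12% SDS-PAGE and transferred to PVDF. Blots were probed for EGFR, Met, IGF-1Rβ and β-actin, with chemiluminescent detection.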

[6] = tested on: EC46 cells; experiment: Cell viability assay; format: cell-based, human; conditions: EC46 primary pancreatic cancer cells, MTT, 48 h
[7] = tested on: PANC-1 cells; experiment: Cell viability assay; format: cell-based, human; conditions: PANC-1 cells, MTT, 48 h
[8] = tested on: EC68, EC46 and PANC-1 cells; experiment: Cell growth MTT assay; format: cell-based, human; conditions: in vitro studies, Fig. 1, MTT 48 h
Method in brief: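 PANC-1 and primary patient-derived pancreatic cancer lines EC46 and EC68 were grown in DMEM/F-12K (1:1) with 10% FBS at 37 °C and 5% CO2. Cells were seeded at 5000/well and attached overnight. They were then exposed for 48 h to the test compound at various concentrations or to EtOH solvent control. Viability was read by MTT, and curves were fitted by nonlinear regression.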

With `CC[C@H](C)[C@@H]1C(=O)N2CCC[C@@H]2C(=O)O[C@H](C(C)(C)C)C[C@@H](C)C[C@@H](O)C(C)(C)C2=N[C@H](CCC(=O)N[C@@H](Cc3ccc(OC)cc3)C(=O)N(C)[C@@H](C)C(=O)N1C)CS2` [Apra S10, apratoxin S10] the “number of cells undergoing apoptosis (TUNEL)” value [1] was “no difference”, the “tumor growth (tumor volume)” value [2] was “significantly retarded tumor growth” and the “decrease in the number of cells undergoing proliferation (Ki-67)” value [3] was greater than 50%. The GI50 [4] was 0.35 nM, the “effect on RTKs” value [5] was “potently downregulated various RTKs” and the GI50 [6] was 0.32 nM. For the same compound, the GI50 [7] was 2.75 nM, the “concentration required to achieve the maximal response” value [8] was “around 50 nM” and the “concentration required to achieve the maximal response (minimum effective concentration)” value [8] was roughly 40 ng/mL.

Source: PMC6360136 (Investigational new drugs, 2018)
